Test results published in ChEMBL document CHEMBL1142659, “The role of intracellularly released formaldehyde and butyric acid in the anticancer activity of acyloxyalkyl esters” (J Med Chem, 2005).
pIC50: −log10 of the molar value.

Assays:
Type in all cases: functional, cell-based
HL-60 = assay: Concentration required for 50% inhibition of human HL-60 cell proliferation
Outline: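 HL-60 leukemia cells, including the multidrug-resistant HL-60/MX2 subline with altered topoisomerase II activity, were seeded at (2.5-5) × 10^3 cells per well. They were exposed to escalating prodrug concentrations for 4 days. Proliferation was read by Alamar blue, and IC50 values are given in µM.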

[1] = Concentration required for 50% inhibition of human MES-DX5 cell proliferation
Outline: (§1)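 Solid-tumour lines (HT-29, PC-3, MES-SA, and its mdr-1/P-glycoprotein-high MES-SA/Dx5 subclone) were seeded at (2.5-5) × 10^3 cells per well. They were exposed to escalating prodrug concentrations for 4 days, then harvested. Proliferation was measured by Hoechst DNA staining, and IC50 values are given in µM.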

PC-3 = assay: Concentration required for 50% inhibition of human PC-3 cell proliferation; outline: as §1
MES-SA = assay: Concentration required for 50% inhibition of human MES-SA cell proliferation; outline: as §1
HT-29 = assay: Concentration required for 50% inhibition of human HT-29 cell proliferation; outline: as §1

CCCC(=O)OCOC(=O)C(C)(C)C [AN-9]
pIC50 (HL-60): 4.44 | pIC50 [1]: 4.34 | pIC50 (PC-3): 4.25 | pIC50 (MES-SA): 4.40 | pIC50 (HT-29): 4.28
